Broadly, the IC50 is the concentration at which inhibition is half-maximal. By bioavailability is commonly meant the share of a dose that reaches the circulation, judged against a reference dose that is usually intravenous.

Where two headings read alike, the source gives them in different places. Some results are limits rather than exact numbers.

Series [1] addresses T1, OATP1B1 (Homo sapiens, UniProt Q9Y6L6).
T1 sequence (Q9Y6L6 1-691): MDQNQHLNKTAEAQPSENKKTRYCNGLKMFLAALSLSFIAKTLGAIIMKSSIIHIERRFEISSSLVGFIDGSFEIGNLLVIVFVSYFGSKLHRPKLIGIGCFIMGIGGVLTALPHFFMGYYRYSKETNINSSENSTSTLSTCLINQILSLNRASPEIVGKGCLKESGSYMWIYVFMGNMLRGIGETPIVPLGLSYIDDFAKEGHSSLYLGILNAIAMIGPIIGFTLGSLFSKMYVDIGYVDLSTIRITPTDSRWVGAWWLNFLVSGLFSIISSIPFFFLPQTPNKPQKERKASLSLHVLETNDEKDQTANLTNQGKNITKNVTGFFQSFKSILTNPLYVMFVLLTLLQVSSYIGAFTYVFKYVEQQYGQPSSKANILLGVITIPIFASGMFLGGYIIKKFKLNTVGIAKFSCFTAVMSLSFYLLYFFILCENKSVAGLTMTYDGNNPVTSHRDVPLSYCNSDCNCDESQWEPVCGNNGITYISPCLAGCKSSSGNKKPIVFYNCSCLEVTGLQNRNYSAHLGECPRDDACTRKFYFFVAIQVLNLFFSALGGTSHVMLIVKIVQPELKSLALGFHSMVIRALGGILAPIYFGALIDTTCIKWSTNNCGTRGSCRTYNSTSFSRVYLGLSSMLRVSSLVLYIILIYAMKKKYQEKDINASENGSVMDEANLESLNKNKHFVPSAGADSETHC
The settings on record: read-out: OATP1B1 IC50; control inhibitor; 8-FcA uptake; cited from earlier work.

Series [2] concerns the target T2, OATP1B3 (Homo sapiens, UniProt Q9NPD5).
T2 sequence (Q9NPD5 1-702): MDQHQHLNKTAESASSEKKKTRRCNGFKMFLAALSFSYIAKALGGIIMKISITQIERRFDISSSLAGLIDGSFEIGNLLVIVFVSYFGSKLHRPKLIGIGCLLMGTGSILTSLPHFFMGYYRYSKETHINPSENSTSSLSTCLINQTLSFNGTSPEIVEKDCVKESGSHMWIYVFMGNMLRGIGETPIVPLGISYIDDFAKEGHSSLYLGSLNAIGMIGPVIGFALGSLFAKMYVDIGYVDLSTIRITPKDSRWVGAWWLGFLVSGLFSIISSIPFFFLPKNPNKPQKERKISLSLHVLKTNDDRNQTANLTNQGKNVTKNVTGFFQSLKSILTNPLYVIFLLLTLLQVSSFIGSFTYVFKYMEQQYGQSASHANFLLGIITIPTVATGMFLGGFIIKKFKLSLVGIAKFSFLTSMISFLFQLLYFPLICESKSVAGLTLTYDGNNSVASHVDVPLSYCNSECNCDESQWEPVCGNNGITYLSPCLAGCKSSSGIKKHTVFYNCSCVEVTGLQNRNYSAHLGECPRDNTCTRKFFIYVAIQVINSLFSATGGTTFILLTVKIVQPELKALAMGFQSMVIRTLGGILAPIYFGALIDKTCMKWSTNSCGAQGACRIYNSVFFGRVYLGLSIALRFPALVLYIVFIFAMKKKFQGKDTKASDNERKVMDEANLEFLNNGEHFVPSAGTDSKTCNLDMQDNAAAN
The conditions noted are these: read-out: OATP1B3 IC50; control inhibitor; 8-FcA uptake; cited from earlier work.

Series [3] addresses T1, OATP1B1. The series can be described thus: OATP1B1 inhibition assay. Format: cell-based. An outline of the steps: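 Stably transfected OATP1B1- or OATP1B3-HEK293 cells and empty-vector HEK293 control, grown in DMEM/10% FCS with G418. Cells exposed 10 min at 37 °C to 2.5 µM 8-FcA ± test compound (0.1–100 µM, in PBS/2% FCS). After washing, median intracellular fluorescence read by flow cytometry (30,000 cells, viable gate). With/without-inhibitor ratio normalised to control line. 8 replicates/concentration, 3–5 experiments. Four-parameter fit gives IC50. Rifampicin control.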

For another series, the target named is T3, OATP2B1 (Homo sapiens, UniProt O94956).
T3 sequence (O94956 1-709): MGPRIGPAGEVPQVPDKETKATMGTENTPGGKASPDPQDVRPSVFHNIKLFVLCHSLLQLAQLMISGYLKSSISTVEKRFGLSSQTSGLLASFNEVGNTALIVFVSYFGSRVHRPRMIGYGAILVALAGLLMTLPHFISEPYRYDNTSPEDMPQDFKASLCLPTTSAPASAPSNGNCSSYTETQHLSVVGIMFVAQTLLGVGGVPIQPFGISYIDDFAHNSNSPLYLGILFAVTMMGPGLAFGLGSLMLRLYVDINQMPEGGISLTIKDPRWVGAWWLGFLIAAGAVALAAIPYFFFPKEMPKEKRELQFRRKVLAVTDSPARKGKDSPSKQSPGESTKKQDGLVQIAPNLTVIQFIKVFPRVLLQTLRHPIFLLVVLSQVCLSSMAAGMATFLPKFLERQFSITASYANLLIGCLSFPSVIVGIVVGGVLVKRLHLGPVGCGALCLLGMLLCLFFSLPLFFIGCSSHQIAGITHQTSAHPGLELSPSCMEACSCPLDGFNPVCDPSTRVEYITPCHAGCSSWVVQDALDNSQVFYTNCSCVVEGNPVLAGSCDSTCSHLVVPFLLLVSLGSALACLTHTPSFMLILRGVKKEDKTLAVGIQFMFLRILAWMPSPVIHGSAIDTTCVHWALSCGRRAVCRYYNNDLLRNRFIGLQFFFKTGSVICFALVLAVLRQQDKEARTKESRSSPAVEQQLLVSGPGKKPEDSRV
The experiment in a line: OATP2B1 inhibition assay. It counts as cell-based. In short, it runs like this:
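HEK293 cells with tetracycline-inducible OATP2B1, grown in DMEM/Ham's F12/10% FCS and induced with 1 µg/ml tetracycline 72 h before assay. Substrate 1 µM DBF ± test compound (0.1–100 µM, in PBS/2% FCS), 10 min at 37 °C. After washing, median intracellular fluorescence read by flow cytometry. Normalised to non-induced cells. 8 replicates/concentration, 3–5 experiments. IC50 from four-parameter fit. Naringin control inhibitor.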

Series [4] has as its target T2, OATP1B3. The series can be described thus: OATP1B3 inhibition assay. It counts as cell-based.
The conditions of series [5]: rats; cited from earlier work.

For the compound `CO[C@H]1/C=C/O[C@@]2(C)Oc3c(C)c(O)c4c(O)c(c(/C=N/N5CCN(C)CC5)c(O)c4c3C2=O)NC(=O)/C(C)=C\C=C\[C@H](C)[C@H](O)[C@@H](C)[C@@H](O)[C@@H](C)[C@H](OC(C)=O)[C@@H]1C` [Rifampicin, rifampicin], the IC50 at OATP1B1 [1] and on OATP1B3 [2] was about 2 µM throughout.
Turning to `COc1ccc(-c2cc(=O)c3c(OC)c(OC)c(OC)cc3o2)cc1OC` [Sinensetin, sinensetin], the IC50 on OATP1B1 [3] came out at 8 ± 2.6 µM; at OATP2B1, 5.4 ± 0.6 µM; against OATP1B3 [4] it was 21.1 ± 3.4 µM. The “potency for OATP1B3 relative to rifampicin” value on OATP1B3 [4] (comparison of IC50 values) is “about ten times lower”.
For the compound `COc1ccc(-c2cc(=O)c3c(OC)c(OC)c(OC)c(OC)c3o2)cc1OC` [Nobiletin, nobiletin], the IC50 amounted to 2.1 ± 0.7 µM at OATP1B1 [3], 1.6 ± 0.4 µM against OATP2B1 and 6.6 ± 0.4 µM at OATP1B3 [4]. In addition, the bioavailability in series [5] is on record as 36%.
In the case of `COc1ccc(-c2cc(=O)c3c(OC)c(OC)c(OC)c(OC)c3o2)cc1` [Tangeretin, tangeretin], the IC50 against OATP1B1 [3] amounted to 4.8 ± 1.7 µM; on OATP2B1, 1.6 ± 0.8 µM; against OATP1B3 [4], 5.6 ± 1 µM. The bioavailability in series [5] is given as 27%.
As for `C[C@@H]1O[C@@H](O[C@H]2[C@H](Oc3cc(O)c4c(c3)O[C@H](c3ccc(O)cc3)CC4=O)O[C@H](CO)[C@@H](O)[C@@H]2O)[C@H](O)[C@H](O)[C@H]1O` [Naringin, naringin, reference compound], the results for the IC50 at OATP1B1 [3], against OATP2B1 and against OATP1B3 [4] were over 100 µM, 6.9 ± 1.4 µM and over 100 µM, respectively.
Consider `C[C@@H]1O[C@@H](OC[C@H]2O[C@@H](Oc3cc(O)c4c(c3)O[C@H](c3ccc(O)cc3)CC4=O)[C@H](O)[C@@H](O)[C@@H]2O)[C@H](O)[C@H](O)[C@H]1O` [Narirutin, narirutin], for which the IC50 is over 100 µM against OATP1B1 [3], 14.2 ± 3.5 µM against OATP2B1 and over 100 µM at OATP1B3 [4].
